Source: ChEMBL document CHEMBL3865847, “The synthesis and biological evaluation of alkyl and benzyl naphthyridinium analogs of eupolauridine as potential antimicrobial and cytotoxic agents” (Bioorg Med Chem, 2016)
Values joined by “and” are separate entries in the source; they are usually repeats but may differ in a detail not shown here. Equal values may be shown once.

Assays:
[1] = tested on: Candida albicans; test: Antimicrobial activity against Candida albicans B311; type: functional
Summary of the method: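 Cultured in Sabouraud dextrose broth 24 h, counted by hemocytometer, diluted to 10,000 CFU/mL. Added to serially diluted samples in 96-well plates, top final concentration 50 µg/mL (≤2.5% DMSO), incubated 37 °C. Growth by A630. MIC is the lowest concentration giving 80% inhibition against controls; IC50 from concentration versus % growth plots.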

[2] = tested on: Cryptococcus neoformans; test: Antimicrobial activity against Cryptococcus neoformans ATCC 52657; type: functional
Summary of the method: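 Grown in mycophil broth 72 h, hemocytometer-counted, diluted to 200,000 CFU/mL. Exposed to diluted samples in 96-well plates, maximum final 50 µg/mL (DMSO up to 2.5%), incubated 30 °C. A630 readout. MIC is the lowest concentration inhibiting 80% of growth versus controls; IC50 read from concentration versus % growth graphs.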

[3] = tested on: Plasmodium falciparum; test: Antimalarial activity against Plasmodium falciparum D6 infected in RBC after 48 hrs by lactate dehydrogenase assay; type: functional; details: D6, 48 h
Summary of the method: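 Parasites grown in A+ human erythrocytes in RPMI 1640 with 10% A+ human serum, 25 mM HEPES, 27 mM bicarbonate, 60 µg/mL amikacin, 37 °C under 90% N2/5% O2/5% CO2. Infected cells exposed 48 h in microtiter wells, highest concentration 4.8 µg/mL. Growth read by Malstat reagent (parasite LDH) with nitro blue tetrazolium reduction, absorbance 630 nm.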

[4] = Cytotoxicity against human SK-MEL cells assessed as cell growth inhibition after 48 hrs by neutral red dye based assay; type: functional
Summary of the method: (§1)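 Cells kept in RPMI-1640 with 10% bovine serum and 60 µg/mL amikacin, 37 °C, 5% CO2. Seeded at 25,000 cells/well, left 24 h to adhere. Samples diluted in RPMI added, highest final concentration 10 µg/mL. Growth measured by neutral red uptake after 48 h exposure.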

[5] = Cytotoxicity against human SKOV3 cells assessed as cell growth inhibition after 48 hrs by neutral red dye based assay; type: functional; details: SK-OV-3, 48 h; summary of the method: as §1
[6] = Cytotoxicity against African green monkey Vero cells assessed as cell growth inhibition at 10 ug/ml after 48 hrs by neutral red dye based assay; type: toxicity; details: chlorocebus sabaeus; summary of the method: as §1
[7] = Inhibition of Candida albicans DNA topoisomerase 1 using pHOT1 as substrate after 30 mins by agarose gel electrophoresis
Summary of the method: (§2)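 Relaxation of supercoiled to relaxed DNA by TopoI measured with a commercial TopoI drug kit following kit protocol. IC50 calculated from dose-response curves of % inhibition versus concentration.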

[8] = target: T1, DNA topoisomerase 1 (Homo sapiens, UniProt P11387); test: Inhibition of human DNA topoisomerase 1 using pHOT1 as substrate after 30 mins by agarose gel electrophoresis; summary of the method: as §2
T1 sequence (P11387 whole entry): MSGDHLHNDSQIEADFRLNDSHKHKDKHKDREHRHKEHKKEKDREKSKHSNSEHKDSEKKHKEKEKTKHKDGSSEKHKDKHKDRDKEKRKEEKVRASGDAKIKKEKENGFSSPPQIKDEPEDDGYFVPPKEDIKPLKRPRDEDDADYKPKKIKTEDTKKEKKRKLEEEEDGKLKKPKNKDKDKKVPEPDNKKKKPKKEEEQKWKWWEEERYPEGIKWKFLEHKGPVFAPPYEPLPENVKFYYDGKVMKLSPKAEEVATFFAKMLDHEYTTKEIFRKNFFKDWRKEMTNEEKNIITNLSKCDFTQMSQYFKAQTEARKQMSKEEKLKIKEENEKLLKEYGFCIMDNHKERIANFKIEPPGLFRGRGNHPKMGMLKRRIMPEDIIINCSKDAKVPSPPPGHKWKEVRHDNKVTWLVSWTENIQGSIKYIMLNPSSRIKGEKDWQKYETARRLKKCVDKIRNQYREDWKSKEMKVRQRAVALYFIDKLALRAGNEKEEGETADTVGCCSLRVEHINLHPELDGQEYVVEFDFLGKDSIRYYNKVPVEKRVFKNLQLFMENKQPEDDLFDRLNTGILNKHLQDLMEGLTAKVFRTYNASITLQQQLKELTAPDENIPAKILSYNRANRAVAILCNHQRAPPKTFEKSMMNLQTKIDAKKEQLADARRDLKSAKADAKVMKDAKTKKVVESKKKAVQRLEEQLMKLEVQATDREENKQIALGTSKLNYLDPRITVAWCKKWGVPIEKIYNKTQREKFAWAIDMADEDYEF

[9] = Selectivity index, ratio of IC50 for human DNA topoisomerase 1 to IC50 for Candida albicans DNA topoisomerase 1
[10] = Cytotoxicity against human KB cells assessed as cell growth inhibition after 48 hrs by neutral red dye based assay; type: functional; summary of the method: as §1
[11] = Cytotoxicity against human BT549 cells assessed as cell growth inhibition after 48 hrs by neutral red dye based assay; type: functional; details: BT-549, 48 h; summary of the method: as §1

Row | Compound | IC50 [1] | MIC80 [1] | IC50 [2] | MIC80 [2] | IC50 [3] | IC50 [7] | IC50 [8] | Ratio IC50 [9] | IC50 [4] | IC50 [5] | Activity [6] | IC50 [10] | IC50 [11]
1 | [Br-].c1ccc(C[n+]2ccc3ccnc4c3c2-c2ccccc2-4)cc1 | 4.17 µg/mL | 6.25 µg/mL | 0.43 µg/mL | 1.56 µg/mL | 0.0225 µg/mL | 19 µg/mL | 101 µM | 0.5 | 5.4 µg/mL | 1.5 µg/mL | Non-Toxic | – | –
2 | C[n+]1ccc2c3c(nc4ccccc42)-c2ccccc2-c31 | – | – | – | – | – | – | – | 0.83 and 1 | – | – | – | – | –
3 | O=C(C[n+]1ccc2ccnc3c2c1-c1ccccc1-3)c1ccccc1.[Br-] | – | – | 6.18 µg/mL | 25 µg/mL | 0.17 µg/mL | 50 µg/mL | 136 µM | 0.91 | – | 6 µg/mL | Non-Toxic | > 10 µg/mL | > 10 µg/mL
4 | CCOC(=O)C[n+]1ccc2ccnc3c2c1-c1ccccc1-3.[Br-] | – | – | – | – | 0.5 µg/mL | 75 µg/mL | 242 µM | 0.83 | – | 7.6 µg/mL | Non-Toxic | – | –
5 | Fc1ccc(C[n+]2ccc3ccnc4c3c2-c2ccccc2-4)cc1.[Br-] | 9.33 µg/mL | 12.5 µg/mL | 0.87 µg/mL | 3.12 µg/mL | 0.017 µg/mL | 40 µg/mL | 127 µM | 0.8 | 6 µg/mL | 1.5 µg/mL | Non-Toxic | > 10 µg/mL | 7.5 µg/mL
6 | CCN(CC)CCCC(C)Nc1ccnc2cc(Cl)ccc12 (centres undefined) [CHLOROQUINE] | – | – | – | – | < 0.02 µg/mL | – | – | – | – | – | – | – | –
7 | Fc1ccc(C[n+]2ccc3ccnc4c3c2-c2ccccc2-4)c(F)c1.[Br-] | 5.33 µg/mL | 6.25 µg/mL | 0.58 µg/mL | 1.56 µg/mL | 0.015 µg/mL | 32 µg/mL | 109 µM | 0.71 | 6.2 µg/mL | 2.8 µg/mL | Non-Toxic | – | –

Continued, in another order:

Row | IC50 [1] | MIC80 [1] | IC50 [2] | MIC80 [2] | IC50 [3] | IC50 [7] | IC50 [8] | Ratio IC50 [9] | Compound | IC50 [4] | IC50 [5] | Activity [6] | IC50 [10] | IC50 [11]
8 | 5.17 µg/mL | 12.5 µg/mL | 0.57 µg/mL | 3.12 µg/mL | 0.0094 µg/mL | 0.52 µg/mL | 1.11 µM | 1 | [Br-].c1ccc(C[n+]2ccc3c4c(nc5cc6c(cc53)OCO6)-c3ccccc3-c42)cc1 | 0.55 µg/mL | 0.6 µg/mL | Non-Toxic | 1 µg/mL | 1.3 µg/mL
9 | 1.5 µg/mL | 3.12 µg/mL | 0.95 µg/mL | 3.12 µg/mL | 0.04 µg/mL | 4.3 µg/mL | 9.75 µM | 0.98 | [Br-].c1ccc(C[n+]2ccc3cc(-c4ccccc4)nc4c3c2-c2ccccc2-4)cc1 | 0.7 µg/mL | 0.25 µg/mL | Non-Toxic | 1 µg/mL | 1.2 µg/mL
10 | – | – | 19.7 µg/mL | 50 µg/mL | 3.2 µg/mL | 7.5 µg/mL | 35.8 µM | 0.5 | Cc1cc(C)cc(CS(=O)(=O)[O-])c1.N[n+]1ccc2ccnc3c2c1-c1ccccc1-3 | > 10 µg/mL | – | Non-Toxic | – | –
11 | – | – | 8 µg/mL | 50 µg/mL | 0.11 µg/mL | 5 µg/mL | 12.5 µM | 1.11 | Cc1cc2cc[n+](C)c3c2c(n1)-c1ccccc1-3.[I-] | – | – | Non-Toxic | – | –
12 | – | – | – | – | 0.56 µg/mL | 2.3 µg/mL | 5.7 µM | 0.96 | CCOC(=O)C[n+]1ccc2c3c(nc4ccccc42)-c2ccccc2-c31.[Br-] | > 10 µg/mL | 5.9 µg/mL | Non-Toxic | – | –
13 | – | – | 10 µg/mL | 50 µg/mL | 0.06 µg/mL | 10 µg/mL | 28.9 µM | 1 | C[n+]1ccc2ccnc3c2c1-c1ccccc1-3.[I-] | – | > 10 µg/mL | Non-Toxic | – | –
